ChEMBL document CHEMBL1125745, “Unsaturated and carbocyclic nucleoside analogues: synthesis, antitumor, and antiviral activity” (J Med Chem, 1991)

Legend:
L1210 [1] = experiment: Inhibitory activity against murine leukemia L1210 cells; assay type: functional, cell-based; settings: Mus musculus
MC-38 [2] = experiment: Cytotoxicity was evaluated against C38 solid tumor of mouse at 500 ug/disk.; assay type: functional; parameters: unit not given beside the values
How it was run: (§1)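 Disk zone assay: analogue dilutions on 6.5 mm paper disks were placed on dishes with a 0.8% agar bottom layer and a 0.44% soft-agar top layer of tumor cells (≤1 × 10^5/plate) in Fishers-CMRL-1066 with 12% horse serum. Plates were incubated 6-10 days and the inhibition zone was measured by microscope; 200 zone units = 6 mm.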

L1210 [3] = experiment: Cytotoxicity was evaluated against L1210 leukemia cell line at 500 ug/disk.; assay type: functional, Mus musculus; how it was run: as §1
[4] = Cytotoxicity was evaluated against low malignancy line at 500 ug/disk.; assay type: functional; how it was run: as §1
[5] = Cytotoxicity was evaluated against CO9 solid tumor of mouse at 500 ug/disk.; assay type: functional; how it was run: as §1
Homo sapiens [6] = species on record: Homo sapiens; experiment: Cytotoxicity was evaluated against PO1 human solid tumor at 500 ug/disk.; assay type: functional; how it was run: as §1
Mus musculus [7] = species on record: Mus musculus; experiment: Concentration that reduces Friend murine leukemia virus titer by 50%; assay type: functional, organism-based
How it was run: (§2)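 SC-1 cells (1 × 10^4/well) were pretreated with polybrene, infected 2 h at 37 °C with F-MuLV or R-MuLV in EMEM-5 with 8 µg/mL polybrene, washed, and refed with analogue for 72 h. They were then UV-irradiated and overlaid with XC cells (2 × 10^5) for 48 h, fixed and stained with crystal violet. Multinucleated cells were counted and EC50 was taken by linear regression versus untreated cultures.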

[8] = (§3) Inhibition of incorporation of labeled precursor into macromolecules of noninfected SC-1 cells with the compound at a concentration 300 uM determined against leucine.; assay type: functional
How it was run: (§4)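 SC-1 cells seeded in 24-well trays at 1 × 10^4 cells/mL, incubated overnight at 37 °C, then exposed to analogue for 72 h at 37 °C. Labeled thymidine (2.5 µCi), [3H-5,6]uridine or [3H-4,5]leucine was added. After 4 h, cells were washed with cold PBS, lysed in 1% SDS/0.01 M EDTA/0.01 M Tris pH 7.7, and lysates were dried on GF/B filters. Result given as % of untreated incorporation.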

[9] = (§5) Inhibition of incorporation of labeled precursor into macromolecules of noninfected SC-1 cells with the compound at a concentration 300 uM determined against thymidine; assay type: functional; how it was run: as §4
[10] = (§6) Inhibition of incorporation of labeled precursor into macromolecules of noninfected SC-1 cells with the compound at a concentration 300 uM determined against uridine.; assay type: functional; how it was run: as §4
[11] = (§7) Inhibition of incorporation of labeled precursor into macromolecules of noninfected SC-1 cells with the compound at a concentration 100 uM determined against leucine.; assay type: functional
How it was run: (§8)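 Noninfected SC-1 cells were incubated with analogue as in the cytotoxicity setup, and [3H]thymidine, [3H]uridine or [3H]leucine was added. After 4 h, wells were washed with ice-cold PBS and cells were lysed in 1% SDS, 0.01 M EDTA, 0.01 M Tris pH 7.7. Lysates were dried on glass-fiber filters, and label is expressed as percent of incorporation in untreated cells.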

[12] = (§9) Inhibition of incorporation of labeled precursor into macromolecules of noninfected SC-1 cells with the compound at a concentration 100 uM determined against thymidine; assay type: functional; how it was run: as §8
[13] = (§10) Inhibition of incorporation of labeled precursor into macromolecules of noninfected SC-1 cells with the compound at a concentration 100 uM determined against uridine.; assay type: functional; how it was run: as §8
Mus musculus [14] = species on record: Mus musculus; experiment: Cytotoxicity was evaluated; assay type: functional
How it was run: (§11)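 SC-1 cells (1 × 10^4 cells/mL) were seeded, incubated overnight at 37 °C, refed with EMEM-10 and given diluted analogue in triplicate for 72 h at 37 °C. Cells were trypsinized and counted in a Coulter counter. The mean of three wells gave percent of control count, and IC50 was calculated by linear regression.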

Mus musculus [15] = species on record: Mus musculus; experiment: Concentration that reduces Rauscher murine leukemia virus titer by 50%; assay type: functional, organism-based; how it was run: as §2
[16] = Selectivity index is the ratio of IC50 to EC50 of F-MuLV.; assay type: functional
[17] = Selectivity index which is the ratio of IC50 to EC50 of R-MuLV.; assay type: functional
Mus musculus [18] = species on record: Mus musculus; experiment: Cytotoxicity was evaluated and represented as IC50.; assay type: functional; how it was run: as §11
Homo sapiens [19] = species on record: Homo sapiens; experiment: Cytotoxicity was evaluated against C116 human solid tumor at 500 ug/disk.; assay type: functional; how it was run: as §1
L1210 [20] = experiment: Cytotoxicity was evaluated against L1210 leukemia cell line at 1000 ug/disk.; assay type: functional, Mus musculus; how it was run: as §1
PO3 [21] = experiment: Cytotoxicity was evaluated against PO3 cell line at 1000 ug/disk.
Mus musculus [22] = species on record: Mus musculus; experiment: as §3; assay type: functional; how it was run: as §4
Mus musculus [23] = species on record: Mus musculus; experiment: as §5; assay type: functional; how it was run: as §4
Mus musculus [24] = species on record: Mus musculus; experiment: as §6; assay type: functional; how it was run: as §4
Mus musculus [25] = species on record: Mus musculus; experiment: as §7; assay type: functional; how it was run: as §8
Mus musculus [26] = species on record: Mus musculus; experiment: as §9; assay type: functional; how it was run: as §8
Mus musculus [27] = species on record: Mus musculus; experiment: as §10; assay type: functional; how it was run: as §8
Homo sapiens [28] = species on record: Homo sapiens; experiment: Cytotoxicity was evaluated against C116 human solid tumor at 1000 ug/disk.; assay type: functional; how it was run: as §1
MC-38 [29] = experiment: Cytotoxicity was evaluated against C38 solid tumor of mouse at 1000 ug/disk.; assay type: functional; how it was run: as §1
[30] = Cytotoxicity was evaluated against low malignancy line at 1000 ug/disk.; assay type: functional; how it was run: as §1
PO3 [31] = experiment: Cytotoxicity was evaluated against PO3 cell line at 1000 ug/disk.; assay type: functional, Mus musculus; how it was run: as §1
Homo sapiens [32] = species on record: Homo sapiens; experiment: Cytotoxicity was evaluated against H125 human solid tumor at 500 ug/disk.; assay type: functional; how it was run: as §1

For `Nc1ccn(CC#CCO)c(=O)n1`, the IC50 (L1210 [1]) was > 550 µM.
`NC1=NC(Cl)c2c(ncn2C/C=C/CCl)N1` (stereo unspecified) showed a Cytotoxicity (MC-38 [2]) of 700, a Cytotoxicity (L1210 [3]) of 800 and a Cytotoxicity [4] of 600. For the same compound, the IC50 (L1210 [1]) was 39 µM.
Compound `Cc1cn(C/C=C\CCl)c(=O)[nH]c1=O` has a Cytotoxicity [5] of 320, a Cytotoxicity (L1210 [3]) of 610 and a Cytotoxicity [4] of 400. For the same compound, the IC50 (L1210 [1]) was 46 µM and the Cytotoxicity (Homo sapiens [6]) was 550.
In the case of `Nc1nc(O)c2ncn(C=C=CCO)c2n1`, the IC50 (L1210 [1]) is reported as > 350 µM.
Compound `Nc1ccn(C=C=CCO)c(=O)n1` has an EC50 (Mus musculus [7]) of 8.1 µM, a Precursor inhibition [8] of 75% and a Precursor inhibition [9] of 67%. For the same compound, the Precursor inhibition [10] was 51%, the IC50 (L1210 [1]) was 560 µM and the Precursor inhibition [11] was 91%. For the same compound, the Precursor inhibition [12] was 89%, the Precursor inhibition [13] was 75% and the IC50 (Mus musculus [14]) was 489 µM. The EC50 (Mus musculus [15]) was 11.5 µM, the SI [16] was 60.4 and the SI [17] was 42.5.
Work on `Nc1nc(O)c2ncn(C/C=C/CO)c2n1` yielded an IC50 (L1210 [1]) of 200 µM.
With `N=c1ncn2c3c1ncn3CC=CC2` the IC50 (L1210 [1]) was > 1000 µM.
In the case of `Nc1ccn([C@H]2CC[C@@H](CO)O2)c(=O)n1` [ZALCITABINE], the EC50 (Mus musculus [7]) is reported as 23 µM, the IC50 (Mus musculus [14]) is reported as > 100 µM and the EC50 (Mus musculus [15]) is reported as 13.8 µM. The SI [16] was > 4.4 and the SI [17] was > 7.3.
`Cc1cn(CC#CCCl)c(=O)[nH]c1=O` gave a Cytotoxicity (MC-38 [2]) of 630, a Cytotoxicity (L1210 [3]) of 520 and a Cytotoxicity [4] of 610. It also gave an IC50 (L1210 [1]) of 140 µM.
In the case of `O=C(O)P(=O)(O)O` [FOSCARNET], the EC50 (Mus musculus [7]) is reported as 110 µM, the IC50 (Mus musculus [18]) is reported as 1000 µM and the EC50 (Mus musculus [15]) is reported as 42.8 µM. The SI [16] was 9.1 and the SI [17] was 23.4.
Work on `NC1=NC(N)c2c(ncn2C=C=CCO)N1` (stereo unspecified) yielded a Cytotoxicity (Homo sapiens [19]) of 200, a Cytotoxicity (MC-38 [2]) of 180 and an EC50 (Mus musculus [7]) of 118 µM. It also gave a Cytotoxicity (L1210 [20]) of 150, a Cytotoxicity [4] of 40 and an IC50 (L1210 [1]) of 60 µM. It also gave an IC50 (Mus musculus [14]) of 255 µM, an EC50 (Mus musculus [15]) of 118 µM and an SI [16] of 2.2. It also gave an SI [17] of 2.2.
For `Nc1ncnc2c1ncn2/C=C\CCO`, the EC50 (Mus musculus [7]) was 194 µM, the IC50 (L1210 [1]) was 200 µM and the IC50 (Mus musculus [14]) was > 300 µM. For the same compound, the EC50 (Mus musculus [15]) was 160 µM, the SI [16] was > 1.6 and the SI [17] was > 1.9.
Work on `Nc1ncnc2c1ncn2C=C=CCO` yielded an EC50 (Mus musculus [7]) of 124 µM, a Cytotoxicity (L1210 [20]) of 160 and a Precursor inhibition [8] of 79%. For the same compound, the Precursor inhibition [9] was 46%, the Precursor inhibition [10] was 105% and the IC50 (L1210 [1]) was 150 µM. The Precursor inhibition [11] was 94%, the Precursor inhibition [12] was 80% and the Precursor inhibition [13] was 107%. It also gave an IC50 (Mus musculus [14]) of 168 µM, an EC50 (Mus musculus [15]) of 87.3 µM and an SI [16] of 1.4. The SI [17] was 1.9 and the Cytotoxicity (PO3 [21]) was 0.
Work on `Nc1ncnc2c1ncn2CC#CCO` yielded an EC50 (Mus musculus [7]) of 245 µM, a Precursor inhibition (Mus musculus [22]) of 75% and a Precursor inhibition (Mus musculus [23]) of 36%. For the same compound, the Precursor inhibition (Mus musculus [24]) was 66%, the IC50 (L1210 [1]) was 490 µM and the Precursor inhibition (Mus musculus [25]) was 88%. The Precursor inhibition (Mus musculus [26]) was 60%, the Precursor inhibition (Mus musculus [27]) was 67% and the IC50 (Mus musculus [18]) was 407 µM. It also gave an EC50 (Mus musculus [15]) of 156 µM, an SI [16] of 1.7 and an SI [17] of 2.6.
Work on `Nc1ccn([C@@H]2O[C@H](CO)[C@@H](O)[C@@H]2O)c(=O)n1` [CYTARABINE] yielded an IC50 (L1210 [1]) of 0.08 µM.
`Nc1ncnc2c1ncn2C/C=C/CO` gave an IC50 (L1210 [1]) of 125 µM.
Compound `Nc1ncnc2c1ncn2C1C=CCO1` (stereo unspecified) has a Cytotoxicity (Homo sapiens [28]) of 460, a Cytotoxicity (MC-38 [29]) of 400 and a Cytotoxicity [30] of 500. The Cytotoxicity (L1210 [20]) was 520, the IC50 (L1210 [1]) was > 500 µM and the Cytotoxicity (PO3 [31]) was 320.
Work on `Cc1cn(C=C=CCO)c(=O)[nH]c1=O` yielded an IC50 (L1210 [1]) of 100 µM.
`Nc1ccn(C/C=C/CCl)c(=O)n1` showed a Cytotoxicity (L1210 [3]) of 520, a Cytotoxicity [4] of 370 and an IC50 (L1210 [1]) of 50 µM. The Cytotoxicity (PO3 [21]) was 550.
For `NC1=NC(Cl)c2c(ncn2CC#CCCl)N1` (stereo unspecified), the IC50 (L1210 [1]) was 39 µM.
In the case of `Nc1ncnc2c1ncn2CC#CCCl`, the Cytotoxicity (MC-38 [2]) is reported as 950, the Cytotoxicity (Homo sapiens [32]) is reported as 900 and the Cytotoxicity (L1210 [3]) is reported as 930. For the same compound, the Cytotoxicity [4] was 950, the IC50 (L1210 [1]) was 90 µM and the Cytotoxicity (PO3 [21]) was 520.
